Reference: ChEMBL document CHEMBL1133118 (J Med Chem, 2000)

Tests used:
[1] = biological target: T1, Adenosine receptor A2b (Homo sapiens, UniProt P29275); experiment: Displacement of [3H]DPCPX from Adenosine A2b receptor expressed in […]; range 1637-2582; assay type: cell-based
T1 sequence (P29275 whole entry): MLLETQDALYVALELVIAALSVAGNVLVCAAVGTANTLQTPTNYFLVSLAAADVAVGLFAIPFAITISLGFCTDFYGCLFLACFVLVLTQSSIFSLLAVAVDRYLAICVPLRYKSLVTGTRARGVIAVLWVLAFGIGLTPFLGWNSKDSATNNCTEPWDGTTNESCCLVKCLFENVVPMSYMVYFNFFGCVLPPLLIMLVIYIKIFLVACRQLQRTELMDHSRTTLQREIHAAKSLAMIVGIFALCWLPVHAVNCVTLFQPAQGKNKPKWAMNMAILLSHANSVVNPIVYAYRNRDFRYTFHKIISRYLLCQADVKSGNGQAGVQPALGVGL

[2] = biological target: T2, Adenosine receptor A3 (Homo sapiens) (UniProt P0DMS8); experiment: Percentage of blockade by 1 uM of the inhibition by 100 nM IB-MECA-inhibited cAMP accumulation in CHO cells expressing human adenosine A3 receptor.; assay type: functional, cell-based
T2 sequence (whole entry): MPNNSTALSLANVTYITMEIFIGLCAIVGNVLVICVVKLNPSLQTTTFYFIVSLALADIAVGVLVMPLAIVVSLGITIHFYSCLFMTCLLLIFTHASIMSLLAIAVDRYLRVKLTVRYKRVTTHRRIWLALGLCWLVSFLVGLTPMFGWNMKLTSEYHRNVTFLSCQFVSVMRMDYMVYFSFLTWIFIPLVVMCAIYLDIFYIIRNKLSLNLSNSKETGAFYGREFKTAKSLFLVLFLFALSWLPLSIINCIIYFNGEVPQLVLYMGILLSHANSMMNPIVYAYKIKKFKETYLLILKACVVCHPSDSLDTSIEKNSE
Procedure, shortened: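 CHO cells stably expressing human A3 receptor; membranes in 50 mM Tris HCl, 10 mM MgCl2, 1 mM EDTA pH 7.4 with 5 μM GTP, 0.5 mM […] and 2.0 IU/mL adenosine deaminase. Preincubated 10 min at 37 °C, then IB-MECA (100 nM) and/or antagonist with 1 mM ATP and 10 μM forskolin for 10 min. Boiled 2 min. cAMP read by [3H]cAMP competition with adrenal binding protein.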

[3] = biological target: Adenosine receptors; A2b & A3 (Homo sapiens) (UniProt P29275+P0DMS8); experiment: Ratio of binding affinity of human A2B receptor to that of human A3 receptor; assay type: protein assay
Procedure, shortened: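 Ki ratio, n=3-6, 6–8 concentrations. A2B in HEK-293 membranes (20 μg): 40 nM [3H]DPCPX, 50 mM Tris HCl, 10 mM MgCl2, 1 mM EDTA, 0.1 mM benzamidine pH 7.4, 2 IU/mL adenosine deaminase, 60 min at 25 °C, nonspecific with 100 μM NECA. A3 in CHO membranes (50 μg): 1 nM [3H]MRE3008-F20, 120 min at 4 °C.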

[4] = biological target: T1, Adenosine receptor A2b; experiment: Displacement of [3H]DPCPX from Adenosine A2b receptor expressed in HEK-293 cells; range 40-69
[5] = biological target: T3, Adenosine receptor A2a (Homo sapiens, UniProt P29274); experiment: Displacement of [3H]-SCH- 58261 from human adenosine A2A receptor expressed in CHO cells; range 1.4-2.1; assay type: cell-based
T3 sequence (P29274 whole entry): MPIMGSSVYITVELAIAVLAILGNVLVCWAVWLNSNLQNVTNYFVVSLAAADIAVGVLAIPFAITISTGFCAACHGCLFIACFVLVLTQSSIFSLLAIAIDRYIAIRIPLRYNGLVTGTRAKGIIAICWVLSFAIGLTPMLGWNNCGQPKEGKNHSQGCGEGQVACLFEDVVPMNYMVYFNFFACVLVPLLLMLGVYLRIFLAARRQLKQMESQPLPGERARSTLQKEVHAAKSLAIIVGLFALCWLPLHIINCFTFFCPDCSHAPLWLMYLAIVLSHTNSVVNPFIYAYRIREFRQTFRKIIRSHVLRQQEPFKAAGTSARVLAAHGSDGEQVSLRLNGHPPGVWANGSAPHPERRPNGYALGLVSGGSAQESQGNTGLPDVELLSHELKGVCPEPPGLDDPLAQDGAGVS
Procedure, shortened: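 CHO membranes expressing human A2A receptor (50 μg protein) in 50 mM Tris HCl, 10 mM MgCl2, pH 7.4, competed against [3H]SCH 58261. At least 6–8 test concentrations were used, with 60 min incubation at 25 °C. Nonspecific binding defined by 50 μM NECA; n=3-6.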

[6] = biological target: Adenosine receptors; A1 & A3 (Homo sapiens) (UniProt P30542+P0DMS8); experiment: Ratio of binding affinity of human A1 receptor to that of human A3 receptor; assay type: protein assay
Procedure, shortened: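 Ki ratio from displacement in CHO membranes, 6–8 concentrations, n=3-6, filtration counting. A1: 1 nM [3H]DPCPX, 50 μg protein, 120 min at 25 °C, nonspecific with 10 μM CHA. A3: 1 nM [3H]MRE3008-F20, 50 μg protein, Tris/10 mM MgCl2 pH 7.4, 120 min at 4 °C, nonspecific with 1 μM MRE3008-F20.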

[7] = biological target: T4, Adenosine receptor A1 (Homo sapiens, UniProt P30542); experiment: Displacement of [3H]DPCPX from human adenosine A1 receptor expressed in CHO cells; range 11-17; assay type: cell-based
T4 sequence (P30542 whole entry): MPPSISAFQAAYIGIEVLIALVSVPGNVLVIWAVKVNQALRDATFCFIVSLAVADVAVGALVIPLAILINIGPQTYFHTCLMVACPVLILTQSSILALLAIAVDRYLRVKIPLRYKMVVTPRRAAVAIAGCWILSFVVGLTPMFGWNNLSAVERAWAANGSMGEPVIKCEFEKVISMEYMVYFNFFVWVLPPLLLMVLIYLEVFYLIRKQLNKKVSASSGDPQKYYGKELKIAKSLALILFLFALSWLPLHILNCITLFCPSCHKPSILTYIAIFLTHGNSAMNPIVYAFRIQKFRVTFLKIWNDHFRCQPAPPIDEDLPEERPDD

[8] = biological target: T5, Adenosine receptor A3 (Homo sapiens, UniProt P0DMS8); experiment: biochemical
T5 sequence (P0DMS8 whole entry): T2 sequence (whole entry)

[9] = biological target: T3, Adenosine receptor A2a; experiment: Displacement of [3H]-SCH- 58261 from human adenosine A2A receptor expressed in CHO cells; range 1.90-3.37; assay type: cell-based
[10] = biological target: T5, Adenosine receptor A3; experiment: biochemical; remark: listed apart in the source
[11] = biological target: T1, Adenosine receptor A2b; experiment: Displacement of [3H]DPCPX from Adenosine A2b receptor expressed in CHO cells; range 35-45; assay type: cell-based; settings: in the assay text read “HEK-293 cells” for “CHO cells”
Procedure, shortened: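 Human recombinant A2B receptor was expressed in HEK-293 cell membranes (20 μg protein). Incubated with 40 nM [3H]DPCPX in 50 mM Tris HCl, 10 mM MgCl2, 1 mM EDTA, 0.1 mM benzamidine, pH 7.4, with 2 IU/mL adenosine deaminase, at least 6–8 test concentrations, 60 min, 25 °C. Nonspecific binding was taken with 100 μM NECA; n=3-6.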

[12] = biological target: T4, Adenosine receptor A1; experiment: Displacement of [3H]DPCPX from human adenosine A1 receptor expressed in CHO cells; range 254-356; assay type: cell-based
[13] = biological target: T2, Adenosine receptor A3 (Homo sapiens); settings: CHO, 1 uM
[14] = biological target: T5, Adenosine receptor A3; experiment: biochemical; remark: listed apart in the source
[15] = biological target: T1, Adenosine receptor A2b; experiment: Displacement of [3H]-DPCPX from Adenosine A2b receptor expressed in […]; range 52-65; assay type: cell-based
[16] = biological target: T3, Adenosine receptor A2a; experiment: Displacement of [3H]-SCH- 58261 from human adenosine A2A receptor expressed in CHO cells; range 850-1230; assay type: cell-based
[17] = biological target: T3, Adenosine receptor A2a; experiment: biochemical
[18] = biological target: T5, Adenosine receptor A3; experiment: Displacement of [3H]MRE3008-F20 from human adenosine A3 receptor expressed in CHO cells; range 247-317; assay type: cell-based
[19] = biological target: T1, Adenosine receptor A2b; experiment: Displacement of [3H]DPCPX from Adenosine A2b receptor expressed in […]; range 3.9-6.7; assay type: cell-based

## CCCn1cc2c(nc(NC(=O)Nc3ccc(OC)cc3)n3nc(-c4ccco4)nc23)n1
[1]
  Ki: 2.06 µM

## CCCCn1cc2c(nc(N)n3nc(-c4ccco4)nc23)n1
[2]
  inhibition: 15%
[3]
  Ratio: 0.09
[4]
  Ki: 0.053 µM
[5]
  Ki: 0.0016 µM
[6]
  Ratio: 0.02
[7]
  Ki: 0.014 µM
[8]
  Ki: 0.6 µM

## CCCn1cc2c(nc(N)n3nc(-c4ccco4)nc23)n1
[9]
  Ki: 0.00251 µM
[10]
  Ki: 0.408 µM
[2]
  inhibition: 23%
[11]
  Ki: 0.039 µM
[3]
  Ratio: 0.095
[6]
  Ratio: 0.024

## COc1ccc(NC(=O)Nc2nc3nn(CC=C(C)C)cc3c3nc(-c4ccco4)nn23)cc1
[12]
  Ki: 0.3 µM
[13]
  inhibition: 42%
[14]
  Ki: 0.04 µM
[15]
  Ki: 0.058 µM
[3]
  Ratio: 1.45
[6]
  Ratio: 7.5
[16]
  Ki: 1.02 µM

## Nc1nc2nn(CCc3ccccc3)cc2c2nc(-c3ccco3)nn12
[17]
  Ki: 0.00034 µM
[18]
  Ki: 0.28 µM
[19]
  Ki: 0.0051 µM
[2]
  inhibition: 28%
[3]
  Ratio: 0.0017
[6]
  Ratio: 0.003
